≈ marks a conversion by molar mass, not a printed value. Calls of active or inactive are those of the source. The calls are words filed in the database; no cut-off is given here.
How the values were obtained:
[1] = Antiinflammatory activity in human SAEC assessed as inhibition of Poly(I:C) induced CIG5 expression by measuring residual activity rate at 10 uM pretreated for 24 hrs followed by Poly(I:C) addition for 4 hrs by qRT-PCR analysis; format: functional; conditions: time 28 hrs
Summary of the method: (§1)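 hSAECs pretreated with compound at 10 μM final for 24 h, then poly(I:C) 10 μg/mL for 4 h. CIG5 or IL-6 mRNA measured by qRT-PCR (ΔΔCt, normalized to PPIA). Residual activity given as % of poly(I:C)-alone control, mean ± SD of three independent measurements.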

[2] = Antiinflammatory activity in human SAEC assessed as inhibition of Poly(I:C) induced IL-6 expression by measuring residual activity rate at 10 uM pretreated for 24 hrs followed by Poly(I:C) addition for 4 hrs by qRT-PCR analysis; format: functional; conditions: time 28 hrs; summary of the method: as §1
[3] = Aqueous solubility of the compound after 24 hrs by HPLC analysis; format: physicochemical; conditions: buffer
Summary of the method: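 Compound suspended in water and shaken 24 h at 25 °C, then centrifuged and filtered. Supernatant analyzed by C18 reverse-phase HPLC with one-point calibration against solutions of known concentration.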

[4] = Antiinflammatory activity in human SAEC assessed as inhibition of Poly(I:C) induced CIG5 expression pretreated for 24 hrs followed by Poly(I:C) addition for 4 hrs by qRT-PCR analysis; format: functional, cell-based
Summary of the method: (§2)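 Poly(I:C) 10 μg/mL then added for 4 h. CIG5 or IL-6 mRNA measured by qRT-PCR (ΔΔCt, PPIA normalized). IC50 from a four-parameter fit, mean ± SD of three independent runs.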

Mus musculus = assay: Antiinflammatory activity in C57BL/6 mouse model of poly(I:C)-induced acute airway inflammation assessed as decrease in H3K122Ac accumulation in lung tissue at 10 mg/kg, po administered 1 day prior to poly(I:C) stimulation by immunofluorescence analysis; format: functional, organism-based
Summary of the method: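 Same mouse model: 10 mg/kg po one day before, plus a second dose with intranasal poly(I:C) (300 μg). Lungs collected one day later. H3K122Ac detected by immunofluorescence on paraffin lung sections and quantified as fold change in total fluorescence intensity.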

SAEC = assay: Antiinflammatory activity in human SAEC assessed as decrease in H3K122Ac accumulation by immunofluorescence analysis; format: functional, cell-based
Summary of the method: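 Immortalized human small airway epithelial cells stimulated with poly(I:C) at 10 μg/mL. H3K122Ac detected by immunofluorescence and quantified as fold change in total fluorescence intensity.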

[5] = Antiinflammatory activity in human SAEC assessed as inhibition of Poly(I:C) induced IL-6 expression pretreated for 24 hrs followed by Poly(I:C) addition for 4 hrs by qRT-PCR analysis; format: functional, cell-based; summary of the method: as §2

Compound	Activity [1] [%]	Activity [2] [%]	other results
O=C(Nc1ccc(C(F)(F)F)cc1)Nc1ccc(S(=O)(=O)N2CCC(N3CCCC3)CC2)cc1	10	0.31	
O=C(Nc1ccc(C(F)(F)F)cc1)Nc1ccc(S(=O)(=O)NC2CCCC2)cc1	28	190	
COC(=O)[C@@H]1CCCN1S(=O)(=O)c1ccc(NC(=O)Nc2ccccc2)cc1	75.3	237	
Cc1cc(/N=N/c2ccc(S(=O)(=O)NC3CCCC3)cc2)c(N)cc1O	15.6	0.91	solubility [3]: 12.8 µg/mL (≈ 34.2 µM)
COC(=O)[C@@H]1CCCN1S(=O)(=O)c1ccc(NC(=O)Nc2ccc(C(F)(F)F)cc2)c(F)c1	137	51.9	
COC(=O)[C@@H]1CCCN1S(=O)(=O)c1ccc(N/N=C(\C#N)C(=O)c2ccc(OC(F)(F)F)cc2)cc1	1.02	17.5	
NC(=O)[C@@H]1CCCN1S(=O)(=O)c1ccc(NC(=O)Nc2ccc(C(F)(F)F)cc2)cc1	22.6	12.7	
Cc1sc2c(c1C)C(c1ccc(Cl)cc1)=N[C@@H](CC(=O)OC(C)(C)C)c1nnc(C)n1-2	2.6	8.1	IC50 [4]: 970 nM; Activity (Mus musculus): Active; Activity (SAEC): Active
COC(=O)[C@@H]1CCCN1C(=O)c1ccc(NC(=O)Nc2ccc(C(F)(F)F)cc2)cc1	5.79	16.5	
O=C(Nc1ccc(N2CCS(=O)(=O)CC2)cc1)Nc1ccc(C(F)(F)F)cc1	6.14	73.6	
COC(=O)[C@@H]1CCCN1S(=O)(=O)c1ccc(NC(=O)Nc2ccc(OC)cc2)cc1	73.3	418	
COC(=O)[C@@H]1CCCN1S(=O)(=O)c1cccc(NC(=O)Nc2ccc(C(F)(F)F)cc2)c1	163	19.9	
COC(=O)[C@H]1CCCN1S(=O)(=O)c1ccc(NC(=O)Nc2ccc(C(F)(F)F)cc2)cc1	2.21	0.47	
COC(=O)[C@@H]1CCCN1S(=O)(=O)c1ccc(NC(=O)Nc2ccc(F)cc2)cc1	28.8	149	
COC(=O)[C@@H]1CCCN1S(=O)(=O)c1ccccc1NC(=O)Nc1ccc(C(F)(F)F)cc1	12.6	2.63	
O=C(Nc1ccc(C(F)(F)F)cc1)Nc1ccc(S(=O)(=O)N2CCC[C@H]2C(=O)O)cc1	214	25.3	
COC(=O)[C@@H]1CCCN1S(=O)(=O)c1ccc(NC(=O)Nc2ccc(C(F)(F)F)cc2)cc1	2.19	3.42	IC50 [4]: 1350 nM; IC50 [5]: 1830 nM
COC(=O)[C@@H]1CCCN1S(=O)(=O)c1ccc(NC(=O)Nc2ccc(C(F)(F)F)cc2)cc1OC	59.5	22.5	
COC(=O)[C@@H]1CCCN1S(=O)(=O)c1ccc(NC(=O)Nc2ccc(OC(F)(F)F)cc2)cc1	20.5	14.3	

From ChEMBL document CHEMBL5042517, “Discovery, X-ray Crystallography, and Anti-inflammatory Activity of Bromodomain-containing Protein 4 (BRD4) BD1 Inhibitors Targeting a Distinct New Binding Site” (J Med Chem, 2022)
